Results: ChEMBL document CHEMBL1268997, “Synthesis and biological evaluation of 3-substituted-benzofuran-2-carboxylic esters as a novel class of ischemic cell death inhibitors” (Bioorg Med Chem Lett, 2010)

Tests used:
H9c2 [1] = test: Cytoprotective activity against OGD-induced ischemic cell death in rat H9c2 cells assessed as cell death at 10 uM for 30 mins by DAPI analysis; type: functional
In short: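 H9c2 rat heart cells grown in DMEM with 10% FBS and penicillin/streptomycin at 37 °C in 5% CO2. Compound added 30 min before and during oxygen-glucose deprivation. Cells fixed with 0.5% Triton X-100 in PBS for 15 min, then DAPI-stained. Nuclei counted by fluorescence microscopy in three random fields of at least 300 cells to give % dead cells. Mean ± SEM.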

H9c2 [2] = test: Cytoprotective activity against OGD-induced ischemic cell death in rat H9c2 cells assessed as cell death at 10 uM for 30 mins by LDH release assay; type: functional
In short: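 H9c2 rat heart cells grown in DMEM with 10% FBS and penicillin/streptomycin at 37 °C in 5% CO2. Pretreated with compound for 30 min, then kept on compound during oxygen-glucose deprivation. Cell death read as LDH released, expressed as a percentage of LDH released by full lysis with 0.1% Triton X-100. Mean ± SEM; Student's t-test.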

[3] = Cytoprotective activity against OGD-induced ischemic cell death in Sprague-Dawley rat primary cardiac myocytes assessed as inhibition of cell death treated for 6 hrs by counting DAPI-stained nuclei; settings: Cardiac muscle cell

Structure (SMILES): COC(=O)c1sc2ccccc2c1NC(=O)CSc1ccc(Br)cc1
- Activity (H9c2 [1]): 13.92%
- Activity (H9c2 [2]): 41.31%

Structure (SMILES): COC(=O)c1oc2ccccc2c1NC(=O)CNc1ccccc1
- Activity (H9c2 [1]): 21.04%
- Activity (H9c2 [2]): 62.76%

Structure (SMILES): COC(=O)c1oc2cccc(Cl)c2c1NC(=O)CSc1ccc(Br)cc1
- Activity (H9c2 [1]): 8.94%
- Activity (H9c2 [2]): 35.48%
- EC50 [3]: 630 nM

Structure (SMILES): COC(OC)[C@@]1(C)Oc2ccc(N)cc2[C@@H](N/C(=N/Cc2ccccc2)NC#N)[C@@H]1O
- Activity (H9c2 [1]): 15.54%
- Activity (H9c2 [2]): 43.33%
- EC50 [3]: 1110 nM

Structure (SMILES): COC(=O)c1oc2ccccc2c1NC(=O)CSc1ccc(Br)cc1
- Activity (H9c2 [1]): 10.59%
- Activity (H9c2 [2]): 32.39%
- EC50 [3]: 778 nM

Structure (SMILES): COC(=O)c1oc2ccccc2c1NC(=O)CSc1ccc(N)cc1
- Activity (H9c2 [1]): 16.54%
- Activity (H9c2 [2]): 40.15%

Structure (SMILES): COC(=O)c1oc2ccccc2c1NC(=O)CSc1ccccc1Br
- Activity (H9c2 [1]): 13.63%
- Activity (H9c2 [2]): 41.01%

Structure (SMILES): COC(=O)c1oc2ccccc2c1NC(=O)CSc1ccc([N+](=O)[O-])cc1
- Activity (H9c2 [1]): 6.18%
- Activity (H9c2 [2]): 30.21%
- EC50 [3]: 532 nM

Structure (SMILES): COC(=O)c1oc2ccccc2c1NC(=O)CCc1ccccc1
- Activity (H9c2 [1]): 15.94%
- Activity (H9c2 [2]): 38.72%

Structure (SMILES): COC(=O)c1oc2cccc(Cl)c2c1NC(=O)CCSc1ccccn1
- Activity (H9c2 [1]): 7.02%
- Activity (H9c2 [2]): 29.46%
- EC50 [3]: 557 nM

Structure (SMILES): COC(=O)c1oc2ccccc2c1NC(=O)CCSc1ccccn1
- Activity (H9c2 [1]): 11.55%
- Activity (H9c2 [2]): 36.07%
- EC50 [3]: 929 nM

Structure (SMILES): COC(=O)c1oc2ccccc2c1NC(=O)CSc1ccccc1
- Activity (H9c2 [1]): 15.97%
- Activity (H9c2 [2]): 40.93%

Structure (SMILES): COC(=O)c1oc2ccccc2c1NC(=O)CSc1ccc(OC)cc1
- Activity (H9c2 [1]): 9.73%
- Activity (H9c2 [2]): 40.34%
- EC50 [3]: 752 nM

Structure (SMILES): COC(=O)c1oc2ccccc2c1NC(=O)CSc1cccc(Br)c1
- Activity (H9c2 [1]): 16.85%
- Activity (H9c2 [2]): 39.51%

Structure (SMILES): COC(=O)c1oc2ccccc2c1NC(=O)CSc1ccc(C)cc1
- Activity (H9c2 [1]): 21.57%
- Activity (H9c2 [2]): 56.39%

Structure (SMILES): COC(=O)c1oc2ccccc2c1NC(=O)COc1ccc(Br)cc1
- Activity (H9c2 [1]): 13.17%
- Activity (H9c2 [2]): 36.17%
- EC50 [3]: 1180 nM

Structure (SMILES): COC(=O)c1oc2ccccc2c1NC(=O)CNc1ccc(Br)cc1
- Activity (H9c2 [1]): 22.37%
- Activity (H9c2 [2]): 60.32%
